Calls of active or inactive are those of the source. The calls are words filed in the database; no cut-off is given here.

Assay [1] concerns SK-BR-3. In words: Induction of apoptosis in SK-BR-3 cells at 5 uM. Type of assay: functional, cell-based. The following applies: Homo sapiens. In short, it runs like this:
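Cells plated at 0.5 × 10⁴ to 1 × 10⁴ per well in custom medium and left to adhere overnight. Treated 24 h at 5 µM in defined medium, triplicate. After fixation, DNA in apoptotic cells denatured by formamide plus heat. Single-stranded DNA detected by monoclonal antibody ELISA with ABTS, absorbance at 405 nm.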

Assay [2] concerns SK-BR-3. In words: Decrease in CYP19 gene expression in SK-BR-3 cells at 5 uM. The assay is classed as functional, cell-based. As to conditions: Homo sapiens. In short, it runs like this:
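SK-BR-3 cells grown to subconfluency, switched to defined DMEM/F12 medium (human albumin, transferrin, insulin), then exposed 24 h at 5 µM. Total RNA by TRIzol, DNase I-treated, reverse-transcribed with random hexamers (Superscript II, 42 °C 50 min). Taqman real-time PCR with 600 nM CYP19 primers, 50 cycles. CYP19 normalized to 18S rRNA, n = 9, unpaired t test vs control.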

For the compound `CN(c1ccc([N+](=O)[O-])cc1OCc1ccc2ccccc2c1)S(C)(=O)=O`, in the assay on SK-BR-3 [1], the result was inactive. Moreover, in the assay with SK-BR-3 [2], the outcome was Active.

Take `CN(c1ccc([N+](=O)[O-])cc1OCc1ccccc1-c1ccccc1)S(C)(=O)=O`: the result with SK-BR-3 [1] was inactive. In addition, in the assay with SK-BR-3 [2], the outcome was Active.

As for `CN(c1ccc([N+](=O)[O-])cc1OCc1ccc(F)cc1)S(C)(=O)=O`, the result with SK-BR-3 [1] was inactive. Further, the outcome in the assay on SK-BR-3 [2] was Active.

As for `CS(=O)(=O)Nc1ccc([N+](=O)[O-])cc1OCCc1ccccc1`, the result with SK-BR-3 [2] was inactive.

As to `CN(c1ccc([N+](=O)[O-])cc1OCc1ccc([N+](=O)[O-])cc1)S(C)(=O)=O`, in the assay on SK-BR-3 [1], the result was inactive. Besides, the outcome in the assay on SK-BR-3 [2] was Active.

With `Cc1ccc(COc2cc([N+](=O)[O-])ccc2N(C)S(C)(=O)=O)cc1`, the outcome with SK-BR-3 [1] was inactive.

`CN(c1ccc([N+](=O)[O-])cc1OCc1ccccc1)S(C)(=O)=O`: the result in the assay with SK-BR-3 [1] was inactive. Also, the result in the assay with SK-BR-3 [2] was Active.

(Values after ChEMBL document CHEMBL1142944, “Synthesis and biological evaluation of selective aromatase expression regulators in breast cancer cells” (J Med Chem, 2007).)
